“And” between values parts separate entries of the source, which are not always exact repeats. Identical values can stand only once. Like-named read-outs stand apart in the source and are kept apart here.
How the values were obtained:
[1] = target: T1, exonuclease-deficient bacteriophage T4 DNA polymerase (gp43 exo−) (Enterobacteria phage T4, UniProt P04415, D219A); settings: single abasic site, cited from earlier work; for Kd: read-out: Kd, app
T1 sequence (P04415 1-898 D219A): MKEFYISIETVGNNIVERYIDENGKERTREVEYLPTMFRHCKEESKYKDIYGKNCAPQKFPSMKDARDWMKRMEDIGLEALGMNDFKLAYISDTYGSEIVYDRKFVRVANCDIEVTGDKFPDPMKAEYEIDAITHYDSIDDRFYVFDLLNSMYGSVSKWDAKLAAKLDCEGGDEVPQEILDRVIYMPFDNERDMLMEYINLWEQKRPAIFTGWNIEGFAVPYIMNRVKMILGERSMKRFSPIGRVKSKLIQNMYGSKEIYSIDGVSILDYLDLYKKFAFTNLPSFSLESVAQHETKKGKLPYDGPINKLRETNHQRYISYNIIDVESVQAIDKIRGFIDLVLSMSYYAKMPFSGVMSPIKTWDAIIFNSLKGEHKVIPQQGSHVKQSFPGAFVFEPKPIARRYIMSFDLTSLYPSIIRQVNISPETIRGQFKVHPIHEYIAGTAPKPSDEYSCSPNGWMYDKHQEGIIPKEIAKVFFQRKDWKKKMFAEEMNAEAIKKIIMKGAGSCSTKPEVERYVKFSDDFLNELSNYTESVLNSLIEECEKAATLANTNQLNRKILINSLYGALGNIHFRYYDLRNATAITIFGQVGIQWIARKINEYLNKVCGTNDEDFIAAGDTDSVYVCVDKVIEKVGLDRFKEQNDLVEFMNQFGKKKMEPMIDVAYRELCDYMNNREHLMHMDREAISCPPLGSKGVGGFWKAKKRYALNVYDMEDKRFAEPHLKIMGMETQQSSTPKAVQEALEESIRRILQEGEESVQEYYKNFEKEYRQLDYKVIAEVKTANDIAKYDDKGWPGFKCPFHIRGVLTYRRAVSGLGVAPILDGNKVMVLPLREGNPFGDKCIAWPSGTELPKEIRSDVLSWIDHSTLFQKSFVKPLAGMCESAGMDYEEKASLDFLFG

[2] = target: T1, exonuclease-deficient bacteriophage T4 DNA polymerase (gp43 exo−); settings: blunt end DNA, cited from earlier work; for Kd: read-out: Kd, app
[3] = target: T1, exonuclease-deficient bacteriophage T4 DNA polymerase (gp43 exo−); settings: opposite thymine, cited from earlier work; for Kd: read-out: Kd, app
[4] = target: T1, exonuclease-deficient bacteriophage T4 DNA polymerase (gp43 exo−); settings: double abasic site, cited from earlier work; for Kd: read-out: Kd, app
[5] = target: T2, bacteriophage T4 DNA polymerase (gp43 exo−) (Enterobacteria phage T4, UniProt P04415, D219A); type: biochemical; settings: 150 µM dXTP, then 500 µM dGTP, quenched at 180 s; 13/20SP-mer
T2 sequence (P04415 1-898 D219A): T1 sequence (P04415 1-898 D219A)
Method in brief: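 Exonuclease-deficient T4 gp43 (D219A), 500 nM, with 250 nM 5′-32P-labelled 13/20SP-mer, in 25 mM Tris–OAc pH 7.5, 150 mM KOAc, 10 mM 2-mercaptoethanol and 10 mM Mg2+ at 25°C. Test nucleotide (150 µM) was inserted for 5 min, then 500 µM dGTP was added. Reactions were quenched with 350 mM EDTA and resolved on 20% sequencing gels. Extended versus non-extended primer was quantified by phosphorimaging, corrected for the zero point.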

[6] = target: T2, bacteriophage T4 DNA polymerase (gp43 exo−); settings: previously demonstrated; cited from earlier work

Row | Structure (SMILES) | Kd [1] | kpol [1] | kpol/Kd, app [1] | kpol [2] | kpol/Kd, app [2] | Kd [2] | kpol [3] | kpol/Kd, app [3] | Kd [3] | kpol [4] | kpol/Kd, app [4] | Kd [4] | Extension beyond the nucleotide paired opposite an abasic site [5] | Extension beyond the nucleotide paired opposite an abasic site [6]
1 | O=[N+]([O-])c1ccc2c(ccn2C2CC(O)C(COP(=O)(O)OP(=O)(O)OP(=O)(O)O)O2)c1 (stereo not shown) [5-NITP] | 18 ± 3 µM | 126 s⁻¹ and 126 ± 7 s⁻¹ | 7 000 000 M^−1 s^−1 | 0.015 ± 0.004 s⁻¹ | 710 M⁻¹ s⁻¹ | 21 ± 8 µM | 0.9 ± 0.1 s⁻¹ | 100 000 M^−1 s^−1 | 9 ± 1 µM | 70 ± 6 s⁻¹ | 3 890 000 M^−1 s^−1 | 18 ± 5 µM | does not extend | 
2 | O=P(O)(O)OP(=O)(O)OP(=O)(O)OC[C@H]1O[C@@H](n2ccc3cc(-c4ccccc4)ccc32)C[C@@H]1O [5-PhITP] | 14 ± 3 µM | 53 s⁻¹ and 53 ± 4 s⁻¹ |  | 0.007 ± 0.004 s⁻¹ | 160 M⁻¹ s⁻¹ | 45 ± 8 µM | 0.16 ± 0.01 s⁻¹ | 6400 M⁻¹ s⁻¹ | 25 ± 7 µM | 45 ± 3 s⁻¹ | 3 750 000 M^−1 s^−1 | 12 ± 2 µM | does not extend | 
3 | Nc1ncnc2c1ncn2[C@H]1C[C@H](O)[C@@H](COP(=O)(O)OP(=O)(O)OP(=O)(O)O)O1 [dATP] | 35 ± 5 µM | 0.15 ± 0.01 s⁻¹ | 4300 M⁻¹ s⁻¹ |  |  |  | 100 ± 10 s⁻¹ | 10 000 000 M^−1 s^−1 | 10 ± 2 µM | 0.55 ± 0.05 s⁻¹ | 3500 M⁻¹ s⁻¹ | 157 ± 28 µM | showed extension beyond the abasic site | extends beyond
4 | Nc1nc2c(ncn2[C@H]2C[C@H](O)[C@@H](COP(=O)(O)OP(=O)(O)OP(=O)(O)O)O2)c(=O)[nH]1 [dGTP] |  |  |  |  |  |  |  |  |  |  |  |  |  | extends beyond

— paper PMC3045600 (Nucleic Acids Research, 2010)
